We go through 15 compounds from ChEMBL document CHEMBL1799983, “Anti-inflammatory and cytotoxic neoflavonoids and benzofurans from Pterocarpus santalinus” (J Nat Prod, 2011).

SMILES strings stand for the structures. Converted amounts (≈) assume the structure as drawn. Bounds are passed on as bounds.

The nature of assay [1]: Antiinflammatory activity in human neutrophils assessed as inhibition of FMLP/CB-induced elastase release. The assay is classed as functional, cell-based. The following applies: Neutrophil. A digest of the protocol:
(§1)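 IC50 (concentration giving 50% inhibition) in human neutrophils, reported as mean ± SEM, n = 3–5. LY294002, a phosphatidylinositol-3-kinase inhibitor, served as the positive control for both superoxide anion generation and elastase release.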

For assay [2], the system named is A549. Kind of assay: Cytotoxicity against human A549 cells by MTT assay. The assay is classed as functional, cell-based. A digest of the protocol: (§2)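 Fractions and isolates were screened against the cancer cell lines by a colorimetric MTT assay run to an established protocol, with doxorubicin as the positive control.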
For orientation: Tetrazolium dyes change colour on reduction, which living cells bring about.

Assay [3] relates to Ca9-22. Briefly: Cytotoxicity against human Ca9-22 cells by MTT assay. The assay is classed as functional, cell-based. A digest of the protocol: as §2
For assay [4], the system named is MDA-MB-231. Briefly: Cytotoxicity against human MDA-MB-231 cells by MTT assay. The assay is classed as functional, cell-based. A digest of the protocol:
as §2

The test system of assay [5] is MCF7. Briefly: Cytotoxicity against human MCF7 cells by MTT assay. The assay is classed as functional, cell-based. A digest of the protocol: as §2
Assay [6] relates to HepG2. Briefly: Cytotoxicity against human HepG2 cells by MTT assay. The assay is classed as functional, cell-based. The essentials:
as §2

Assay [7] can be described thus: Cytotoxicity against human Hep3B cells by MTT assay. The assay is classed as functional, cell-based, Hep 3B2. The essentials:
as §2

A short description of assay [8]: Antiinflammatory activity in human neutrophils assessed as inhibition of FMLP/CB-induced elastase release at 10 ug/ml. The assay is classed as functional, Neutrophil. The following applies: for inhibition at 10 µg/mL: Homo sapiens, Neutrophil. The essentials: (§3)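 Percentage inhibition in human neutrophils, measured at 10 μg/mL test concentration and reported as mean ± SEM (n = 3–5). Significance was tested against the control value at p < 0.05, 0.01 and 0.001. LY294002 was the positive control.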

A short description of assay [9]: Antiinflammatory activity in human neutrophils assessed as inhibition of FMLP/CB-induced superoxide anion generation. The assay is classed as functional, cell-based. The conditions noted are these: Neutrophil. The essentials: as §1
Assay [10] deals with Neutrophil. Briefly: Ratio of LY294002 IC50 to compound IC50 for FMLP/CB-induced elastase release in human neutrophils. The assay is classed as functional.
Assay [11] can be described thus: Antiinflammatory activity in human neutrophils assessed as inhibition of FMLP/CB-induced superoxide anion generation at 10 ug/ml. The assay is classed as functional, Neutrophil. A digest of the protocol:
as §3

Setting [12] is: Homo sapiens, A549, read-out: IC50.
Setting [13] is: Homo sapiens, Ca9-22, read-out: IC50.
Where [14] appears, read: Homo sapiens, MDA-MB-231, read-out: IC50.
[15] abbreviates: Homo sapiens, MCF7, read-out: IC50.
Setting [16] is: Homo sapiens, HepG2, read-out: IC50.
[17] abbreviates: Homo sapiens, Hep3B, read-out: IC50.

A word on the IC50: it is the concentration that gives 50% inhibition. For the compound `COC1=CC(=O)C([C@@H](C)[C@@H](O)c2ccc(OC)c(O)c2)=CC1=O` [PTEROLINUS E], the IC50 in assay [1] was 2.13 µg/mL (≈ 6.69 µM); in [2] (setting [12]) it was 6.96 µg/mL (≈ 21.9 µM); in [3] (setting [13]) it was 6.96 µg/mL (≈ 21.9 µM); in [4] (setting [14]), 6.96 µg/mL (≈ 21.9 µM); in assay [5] (setting [15]) it was 6.96 µg/mL (≈ 21.9 µM); in assay [6] (setting [16]), 6.96 µg/mL (≈ 21.9 µM). In addition, in [7] (setting [17]), the IC50 was determined as 6.96 µg/mL (≈ 21.9 µM).
The inhibition is the drop in the measured response relative to a control, in per cent. Regarding `COc1cc(C2CCOc3cc(OC)c(O)cc32)ccc1O` (stereo not drawn) [PTEROLINUS J], the inhibition at 10 µg/mL in assay [8] worked out at 16.6%. Further, the IC50 is 2.1 µg/mL (≈ 6.95 µM) in assay [9]; over 17.1 µg/mL in assay [2] (setting [12]); over 17.1 µg/mL in [3] (setting [13]); over 17.1 µg/mL in assay [4] (setting [14]); over 17.1 µg/mL in [5] (setting [15]); over 17.1 µg/mL in [6] (setting [16]). Also, the IC50 in assay [7] (setting [17]) was over 17.1 µg/mL.
With `COc1ccc(-c2c(C)oc3cc(OC)c(O)cc23)cc1O` [PTEROLINUS A], the IC50 was 0.33 µg/mL (≈ 1.1 µM) in assay [9]; 2.54 µg/mL (≈ 8.46 µM) in assay [1]; “Not Active” in assay [2] (a549); “Not Active” in assay [3] (ca9-22); “Not Active” in assay [4] (mda-mb-231); “Not Active” in assay [5] (mcf7). In addition, the IC50 result in assay [6] (hepg2) and in [7] (hep 3b2) was “Not Active” in each case.
Regarding `COC1=CC(=O)C2(C(C)C(O)c3ccc(OC)c(O)c3)OC2C1=O` (stereo not drawn) [PTEROLINUS D], in assay [10], the “Ratio IC50” value amounted to 1.9. The IC50 in [9] worked out at 0.29 µg/mL (≈ 0.867 µM); in assay [1] it was 1.06 µg/mL (≈ 3.17 µM); in [4] (setting [14]), 4.89 µg/mL (≈ 14.6 µM); in assay [5] (setting [15]), 3.31 µg/mL (≈ 9.9 µM); in assay [6] (setting [16]), 4.33 µg/mL (≈ 13 µM); in [7] (setting [17]), 2.08 µg/mL (≈ 6.22 µM).
In the case of `COc1ccc([C@H]2Oc3cc(OC)c(OC)cc3[C@@H]2C)cc1O` [PTEROLINUS C], the inhibition at 10 µg/mL in assay [8] amounted to 9.73%. Besides, the IC50 in [9] was 2.28 µg/mL (≈ 7.21 µM); in assay [2] (setting [12]) it was over 19.4 µg/mL; in assay [3] (setting [13]), over 19.4 µg/mL; in assay [4] (setting [14]) it was over 19.4 µg/mL; in assay [5] (setting [15]) it was over 19.4 µg/mL; in assay [6] (setting [16]), over 19.4 µg/mL. Further, the IC50 in assay [7] (setting [17]) is over 19.4 µg/mL.
As to `C=C[C@@H](c1ccc(OC)c(O)c1)c1cc(O)c(C(=O)OC)cc1O` [PTEROLINUS F], the IC50 in assay [1] was 3.22 µg/mL (≈ 9.75 µM); in [2] (setting [12]), 11.1 µg/mL (≈ 33.6 µM); in assay [3] (setting [13]), 11.1 µg/mL (≈ 33.6 µM); in assay [4] (setting [14]), 11.1 µg/mL (≈ 33.6 µM); in assay [5] (setting [15]), 11.1 µg/mL (≈ 33.6 µM); in assay [6] (setting [16]), 11.1 µg/mL (≈ 33.6 µM). In assay [7] (setting [17]), the IC50 was 11.1 µg/mL (≈ 33.6 µM).
As for `COc1cc2oc(-c3ccc(O)cc3)c(C)c2cc1O` [PTEROLINUS B], the IC50 was 0.19 µg/mL (≈ 0.703 µM) in [9], 47.8 µg/mL (≈ 177 µM) in [1], 2.34 µg/mL (≈ 8.66 µM) in assay [2] (setting [12]) and 1.74 µg/mL (≈ 6.44 µM) in assay [5] (setting [15]).
As to `O=c1cc(N2CCOCC2)oc2c(-c3ccccc3)cccc12` [LY-294002], the IC50 turned out to be 1.18 µg/mL (≈ 3.84 µM) in [9] and 1.99 µg/mL (≈ 6.47 µM) in [1].
In the case of `COc1ccc(-c2cc(=O)oc3cc(OC)c(O)cc23)cc1O` [MELANNEIN], the inhibition at 10 µg/mL in assay [8] is -1.53%. Further, the IC50 in assay [9] was 3.18 µg/mL (≈ 10.1 µM); in [2] (setting [12]), over 17.1 µg/mL; in [3] (setting [13]), over 17.1 µg/mL; in assay [4] (setting [14]) it was over 17.1 µg/mL; in [5] (setting [15]), over 17.1 µg/mL; in assay [6] (setting [16]), over 17.1 µg/mL. Also, the half-maximal inhibitory concentration (IC50) in assay [7] (setting [17]) was over 17.1 µg/mL.
In the case of `COc1ccc(-c2oc3cc(OC)c(O)cc3c2C)cc1O` [DEHYDROMELANOXIN], the half-maximal inhibitory concentration (IC50) is 0.73 µg/mL (≈ 2.43 µM) in assay [9]; 3.69 µg/mL (≈ 12.3 µM) in assay [1]; “Not Active” in assay [2] (a549); “Not Active” in assay [3] (ca9-22); “Not Active” in assay [4] (mda-mb-231); “Not Active” in assay [5] (mcf7). Further, the IC50 result in [6] (hepg2) and in assay [7] (hep 3b2) was “Not Active” each time.
For the compound `C=C[C@H](C1=CC(O)(CC(C)=O)C(OC)=CC1=O)c1ccc(OC)c(O)c1` (single isomer, unassigned; epimer 2) [PTEROLINUS HB], the entries for the “inhibition (INH)” value in assay [11] and in assay [8] were 34.15% and 2.84%, respectively. Besides, the IC50 in assay [2] (setting [12]) came to 3.97 µg/mL (≈ 11.1 µM).
Turning to `COc1ccc(C(=O)c2cc(O)c(OC)cc2O)cc1O` [MELANOXOIN], the IC50 was determined as 3.62 µg/mL (≈ 12.5 µM) in assay [1] and 0.46 µg/mL (≈ 1.58 µM) in [3] (setting [13]).
Consider `COc1ccc([C@H]2Oc3cc(OC)c(O)cc3[C@@H]2C)cc1O` [MELANOXIN], for which, in assay [8], the inhibition at 10 µg/mL came to 33.3%. Also, the half-maximal inhibitory concentration (IC50) in assay [9] was determined as 0.69 µg/mL (≈ 2.28 µM); in assay [2] (setting [12]), 7.7 µg/mL (≈ 25.5 µM); in assay [3] (setting [13]), 7.7 µg/mL (≈ 25.5 µM); in assay [4] (setting [14]) it was 7.7 µg/mL (≈ 25.5 µM); in assay [5] (setting [15]) it was 7.7 µg/mL (≈ 25.5 µM); in assay [6] (setting [16]) it was 7.7 µg/mL (≈ 25.5 µM). For the same compound, the IC50 in assay [7] (setting [17]) stood at 7.7 µg/mL (≈ 25.5 µM).
Turning to `C=C[C@H](C1=CC(O)(CC(C)=O)C(OC)=CC1=O)c1ccc(OC)c(O)c1` (single isomer, unassigned) [PTEROLINUS HB], the inhibition at 10 µg/mL in [11] (Homo sapiens, Neutrophil) stood at 29.4%. The “inhibition (INH)” value in assay [8] was determined as 19.53%. Also, the IC50 was determined as 2.85 µg/mL (≈ 7.95 µM) in [4] (setting [14]) and 3.65 µg/mL (≈ 10.2 µM) in assay [6] (setting [16]).
On to `C=C[C@H](C1=CC(=O)C(OC)=CC1=O)c1ccc(OC)c(O)c1`, for which the half-inhibitory concentration (IC50) stood at 0.47 µg/mL (≈ 1.57 µM) in assay [9], 1.44 µg/mL (≈ 4.8 µM) in assay [1], 3.34 µg/mL (≈ 11.1 µM) in assay [4] (setting [14]) and 2.39 µg/mL (≈ 7.96 µM) in assay [7] (setting [17]).
